Shown are actives, neighbours in structure and some others; about 2.5% of the full set was active somewhere.
MC4R antagonist: MC4R antagonists of cAMP signaling, primary screen, cell-based, TR-FRET, antagonist arm of biased-ligand search; Melanocortin receptor 4 (Homo sapiens), P32245; MC4R-expressing cells, MTII-stimulated cAMP, LANCE TR-FRET; inhibition, % at 6.5 µM; 360,000 compounds, 0.48% hits;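 active = inhibition above its plate's cutoff, the mean of tested wells on that plate plus 3 SD, cut at about 29% in these data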;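 also: 0% = Melanotan II alone and 100% = Melanotan II plus saturating MCL0020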
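Assay system: U2OS-MC4R stable cell line; Also added: Melanotan II; Technique: Eu-cAMP/anti-cAMP TR-FRET, emission 671 nm; Times: 30-min compound, 1-h challenge, 1-h detection, room temperature.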
NTR1 ag: agonists of human NTR1, primary screen, imaging, U2OS cells, beta-arrestin-GFP, high content; activation, % at 20 µM; 330,000 compounds, 0.17% hits; NTR1-U2OS beta-arrestin-GFP spot imaging, agonist mode; Neurotensin receptor type 1 (Homo sapiens), P30989;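 active = activation at or above 40% of the spot to cytoplasm intensity ratio, with at least 20 cells analyzed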;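 also: 0% = DMSO without peptide and 100% = 100 nM NTR1 peptide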
Target sequence (P30989 whole entry, looked up): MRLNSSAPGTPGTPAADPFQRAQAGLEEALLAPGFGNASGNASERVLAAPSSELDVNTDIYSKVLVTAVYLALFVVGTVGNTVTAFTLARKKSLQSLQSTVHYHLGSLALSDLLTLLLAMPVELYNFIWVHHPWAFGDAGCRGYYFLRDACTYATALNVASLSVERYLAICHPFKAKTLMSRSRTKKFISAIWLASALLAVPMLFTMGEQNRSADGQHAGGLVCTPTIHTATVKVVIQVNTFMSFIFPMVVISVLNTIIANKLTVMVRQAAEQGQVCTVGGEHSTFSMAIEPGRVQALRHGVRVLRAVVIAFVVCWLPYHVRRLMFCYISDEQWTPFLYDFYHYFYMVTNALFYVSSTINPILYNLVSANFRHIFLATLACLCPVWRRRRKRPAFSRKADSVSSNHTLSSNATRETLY
MC4R barr agon: MC4R agonists recruiting beta-arrestin, primary screen, cell-based, luminescence, agonist arm of biased-ligand search; 360,000 compounds, 0.98% hits; activation, % at 8.9 µM; U2OS MC4R beta-arrestin complementation; percent of melanotan II response, DMSO zero; Melanocortin receptor 4 (Homo sapiens), P32245; AID 540308, 2011;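 active = activation above a per-plate cutoff, the mean activation of sample wells on that plate plus 3 SD, cut at about 8% in these data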
Granule exo inh: LAMP-1 surface exposure blockers, TALL-104 cells – cell-based, flow cytometry, MLPCN library, primary screen | TALL-104 LAMP-1 surface exposure; cells stimulated with thapsigargin and PMA | inhibition, % at 10 µM | 360,000 compounds, 0.66% hits | AID 651702, 2012;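 active = inhibition above about 55%, limit read from the data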
sPLA2-III inh: human group III sPLA2 inhibitors, primary screen, biochemical, QFRET, BODIPY PC-A2 liposome substrate. Group 3 secretory phospholipase A2 (Homo sapiens), Q9NZ20. 370,000 compounds, 0.56% hits. inhibition, % at 12.2 µM. QFRET BODIPY PC-A2 liposome hydrolysis, fluorescence. AID 743126, 2013;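 active = inhibition above mean plus 3 SD of compounds lying within the high and low control bounds, cut at about 19% in these data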;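 also: 0% = median of test compound wells and 100% = no enzyme DMSO wells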
Bfl-1 A1 inh: caspase 3/7 activation in MEF A1-2A-BIM cells, primary screen, A1 inhibitor project, cell-based, luminescence, HTS; 330,000 compounds, 0.066% hits; AID 2462, 2010; caspase activation, % (no concentration beside the values); Caspase-Glo 3/7 luminescence, 3 h; percent of clofoctol response, vehicle zero;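 active = over half of replicate activation scores above 10%, or exactly half above 10 with the replicate mean above 10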
sPLA2 confirm: human group III sPLA2 inhibitors, confirmation, biochemical, QFRET, triplicate. inhibition, % at 12.2 µM. 2,000 compounds, 34% hits. AID 743280, 2014. shares compounds with sPLA2-III inh. recombinant hGIII-sPLA2, BODIPY PC-A2 QFRET fluorescence;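 active = mean inhibition across triplicates above the hit cutoff set in the earlier primary screen, cut at about 19% in these data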;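 also: 0% = enzyme with DMSO and 100% = DMSO wells lacking enzyme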
535nm interf: 535nm fluorescence optical interference, confirmation, artefact control for HGIII-sPLA2 inhibitor project, biochemical, QFRET; BODIPY FL product fluorescence interference; 2,000 compounds, 8.5% hits; shares compounds with sPLA2-III inh; inhibition, % at 12.2 µM; AID 743282, 2014;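 active = average inhibition above the solvent-only control mean plus 3 SD, cut at about 6% in these data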;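 also: 0% = DMSO with substrate plus product and 100% = DMSO with substrate alone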
BODIPY interf DR: 535nm fluorescence optical interference, dose response, artefact control for HGIII-sPLA2 inhibitor project, biochemical, QFRET; shares compounds with sPLA2-III inh; 240 tested, under 10 active; BODIPY FL product fluorescence interference, cell-free; IC50, µM; AID 743455, 2014;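 active = IC50 at or below 10 µM; inactive = IC50 above 10 µM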
An asterisk follows results filed as active; . = no result given; ! = not confirmed by another sample.

SMILES | MC4R antagonist | NTR1 ag | MC4R barr agon | Granule exo inh | sPLA2-III inh | Bfl-1 A1 inh | sPLA2 confirm | 535nm interf | others
Cc1ccc(NC(=O)NNC(=O)c2cc3ccccc3cc2O)cc1C | 1 | 1 | -1 | 17 | 28* | 0 | 26* | 3
COc1ccc(NCC(=O)Nc2ccc(Br)cc2F)c(OC)c1 | 13 | 0 | 0 | -2 | 22* | 2 | 23* | 4
CC(C)Oc1ccc(CNC(=O)c2cc(S(=O)(=O)N3CCOCC3)cn2C)cc1 | 3 | -1 | -2 | 0 | 2 | 0 | . | .
COc1ccc(-c2nnn3c2Cn2c4ccccc4c(=O)n2[C@@H](C(C)C)C3)cc1 | . | . | . | . | 6 | . | . | .
O=C(CSc1nc2ccccc2c(=O)n1-c1ccc(F)cc1)Nc1ccc(C(=O)O)cc1 | 5 | 1 | 1 | 7 | -3 | 0 | . | .
CC(C)C(=O)NC(c1ccc(Cl)cc1Cl)c1ccc2cccnc2c1O (stereo unspecified) | 7 | -1 | 1 | 49 | 25* | 0 | 32* | 0
Nc1[nH]nc2nnc(-c3c(-c4ccccc4)nn4ccccc34)cc12 | . | . | . | . | 22* | . | 9 | -3
CC(C)(C)C(=O)NC(=S)Nc1ccc(C(F)(F)F)cc1 | 4 | -1 | 1 | -15 | 21* | 0 | 19 | -4
O=C(N1CCOCC1)C12CC3CC(C1)CC(n1cnc(Cl)n1)(C3)C2 | 4 | 0 | 0 | -2 | 21* | 0 | 1 | -3
CSc1cccc(NC(N)=S)c1 | 3 | 0 | -2 | 7 | 20* | 0 | 18 | -7
O=C(CN1CCN(c2ccccc2)CC1)Nc1cccc([N+](=O)[O-])c1 | -7 | 2 | 4 | 0 | 1 | 0 | . | .
COc1ccc(N2CC(NS(=O)(=O)c3ccc(F)cc3)CC2=O)cc1 (stereo unspecified) | 13 | -1 | -2 | -3 | 5 | 1 | . | .
S=C(NCC1CCCO1)Nc1ccc(Cl)cc1Cl (stereo unspecified) | 2 | 2 | 2 | -1 | 25* | 0 | 3 | -4
COc1ccccc1C1Nc2cccc3cccc(c23)N1 | 3 | 2 | -3 | 31 | 21* | 0 | 34* | 12*
CN(C)c1ccc(/C=N/NC(=S)NCc2ccco2)cc1 | 3 | 5 | -2 | -3 | 26* | 0 | 14 | -4
O=C(NCc1ccco1)C1CCCN(S(=O)(=O)c2ccc([N+](=O)[O-])cc2)C1 (stereo unspecified) | . | . | . | . | -5 | . | . | .
CC(NC(=O)C(C(=O)c1cccc([N+](=O)[O-])c1)n1cc(Cl)ccc1=O)c1ccccc1 (stereo unspecified) | 3 | 1 | -3 | -6 | 25* | -1 | -6 | -6
CCOC(=O)CC[C@H]1CC[C@]2(CCCN(C(=O)C(C)(C)C)C2)O1 | . | . | . | . | 1 | . | . | .
Fc1ccc(-c2csc3ncnc(N4CCN(Cc5ccccc5)CC4)c23)cc1 | 13 | 10 | -1 | 1 | -1 | 0 | . | .
Cc1ccc(C)c(N2CN(Cc3cccnc3)CNC2=S)c1 | -2 | 2 | -3 | -1 | 20* | -1 | 3 | -1

From PubChem
